Measurements published in the EternaBench riboswitch data.

Tested on: MS2 coat protein
Assay: apparent Kd, MS2 coat protein; higher = weaker binding; RNA-MaP array; FMN 200 µM where present
In short: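 In 100 mM Tris-HCl pH 7.5, 80 mM KCl, 4 mM MgCl2, BSA, DTT, yeast tRNA and Tween-20, SNAP-549-labelled MS2 coat protein was titrated from 0.7 or 1.5 nM, doubling to 3 µM, over designs transcribed by stalled E. coli RNA polymerase on Illumina sequencing-chip clusters. This was done first without ligand, then with ligand held constant. After green signal was normalised to red-channel RNA signal and control-cluster median Fmax, the apparent Kd was taken as the median of filtered per-cluster binding-curve fits.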

[1] = designed as: ON switch for flavin mononucleotide, no ligand
[2] = ligand present: flavin mononucleotide, designed as: ON switch for flavin mononucleotide
[3] = designed as: OFF switch for flavin mononucleotide, no ligand
[4] = ligand present: flavin mononucleotide, designed as: OFF switch for flavin mononucleotide

Row | Sequence | apparent Kd [1] [nM] | apparent Kd [2] [nM] | apparent Kd [3] [nM] | apparent Kd [4] [nM]
1 | GUAACAUGAGGAUCACCCAUGUCGUGCUAGAUGAGUUCUAGUGAGGAUAUACAUGGUAAAUAACUGUAGAAGGUGCUGGGUACA | 192 | 229 |  | 
2 | UCCUCCGCAGGAUAUACAUGGGCGCCCGUCUUCAACCAUUAACAUGAGGAUCACCCAUGUAGAAGGGCGUCUCU |  |  | 16.1 | 15.5
3 | UGAUAACAUGUAGGAUAUCCAGCAUUGACCAUCGGAGAAGGACAUGAGGAUCACCCAUGUACCGAUACAAUGGGAUAACGGAAU |  |  | 15.7 | 17.7
4 | AGGAAGUGAGGAUAUGCAGUAGCUAGUGGACGCUAGCACAUGUAGAAGGCACAUGAGGAUCACCCAUGUUUAAA |  |  | 30.5 | 28.3
5 | AAGAAGGACGCAGGAUAUCCAGGACCUCCCGCAGGAGAAGGGCGAGACAUGUGGAUCACCCAGACAUGAGGAUCACCCAUGUAG |  |  | 22.5 | 21
6 | UUGCCUCAGAACAUGAGGAUCACCCAUGUGCUGCGGGCAACGUAGGAUAUGAUGGUACGCUACCAUCAGAAGGAUGAUGGUACC | 5.51 | 4.99 |  | 
7 | GGUGCGUUUGUGAGGAUAUGCUGGUCCUUGGUUCGGCAGAAGGCACAUGAGGAUCACCCAUGUGGUGUCGUUCC |  |  | 15 | 23.3
8 | AACGUCGAAGGAUAUACAUGAGGAUCACCCAUGUGGGACCUGUAGUCUCACCCAUCGUGUAGAAGGUUGAGGCA |  |  | 32.2 | 29.7
9 | GUUUACGCAUGAGGAUAUGCUCGCAUUUCAAGAGCAGAAGGUAUGUCUUUAGACAUGAGGAUCACCCAUGUAUUUAUCAUUGUA | 187 | 29.9 |  | 
10 | AACAAACAUGAGGAUCACCCAUGUCAGGAUAUCGAAACAACAAACAACAAACAACAAACGAGAAGGGACAACAA |  |  | 25.6 | 28.3
11 | GCCCUCGCUGAGGAUAUUAUCUGGUUCGAUUGAUAAGAAGGCAGUACAUGAGGAUCACCCAUGUGGUUCGUUCG |  |  | 70.9 | 377
12 | CGGGUCUGAGGAUAUCCAUCUUCAUACAUGAGGAUCACCCAUGUUUACCUUUGGGUUCCUGGAGAAGGCAGUUUUC |  |  | 74.9 | 78.4
13 | GUACUCAUGUAAGGAUAUGCAGCCGAAACGGCUGCAGAAGGUACUAUAAUACAUGAGGAUCACCCAUGUCAAAAUAAAAUAGUU | 116 | 35.4 |  | 
14 | GCAUGUGUGUAAGGAUAUGCAUCACUGAGAAAUUUAGUGAGGAAGAUCACAUGAGGAUCACCCAUGUAGAAGGUACACACGUGC |  |  | 8.01 | 56.9
15 | AUGAGUGUAAUGAUUGAGCCACUGCAGGAUAUCACAUGAGGAUCACCCAUGUGUCAGCCUCGGAGUGAGAAGGGCGGUUUCUUA |  |  | 5.38 | 10.6
16 | AGCUAGUCAGGAUAUACGAAAAUGUCCGAAGCUGAGAAGGGACAUGAGGAUCACCCAUGUAGAAGGGACUAGCA |  |  | 102 | 264
17 | AUGGUCAUGUUAGGAUAUGACGCGCUGUACGCAUCAGAAGGAACAUGAGGAUCACCCAUGUAUAGAGUAUUAUCGCUUACUCUC |  |  | 52.7 | 85.3
18 | GUAGCUAUCGGAGGAUAUUCAUACCGGAAACGGACAUGAGGAUCACCCAUGUGGAGAAAGCCUUGGGAGAAGGCCGAUAGCUAC | 176 | 17.6 |  | 
19 | ACGUGGCUGCCGCAGGAUAUACCCUGUUCCACAUGAGGAUCACCCAUGUUUACGAACUAUGAGAGGUAGAAGGGUGGAUGUCAUU | 31.2 | 13.9 |  | 

Row | Sequence | apparent Kd [1] [nM] | apparent Kd [2] [nM] | apparent Kd [3] [nM] | apparent Kd [4] [nM]
20 | UGUAUUAUCGGAGGAUAUCGAUAUCAAACAUGAGGAUCACCCAUGUUGAGGAUCACCCAUGUCCACGAGAAGGCCGGCGUACUC | 25.7 | 26.4 |  | 
21 | CCUUCACAUGAGGAUCACCCAUGUCAGGAUAUCUCAGUGCAUCCACACGGACGCAUCAAGAGAAGGGACAAAAC |  |  | 46.4 | 53.6
22 | AAUACAUGAGGAUCACCCAUGUAAAGUUCAAACAAUAUGAGUGAGGAUAUACUGAGUUAGUUAUGGUAGAAGGCACUGGGUACA | 23.1 | 21.8 |  | 
23 | GUGUACAGAGGAUAUACUGGAGCAUGGAAACAUGCAACUUCACAUGAGGAUCACCCAUGUAGAAGGCUGUACAC |  |  | 17.6 | 68.4
24 | UGGUACUAGGGAGGAUAUGGGAAGAUACAUGAGGAUCACCCAUGUUUAAGAAUGCCGAGAGGCAACUAGAAGGCACUAGUACCU | 1100 | 156 |  | 
25 | AAGAGUAGAGGAUAUACAUGAGGAUCACCCAUGUAAUCCGGAUAAGGAAGCAUGUCGUGUAGAAGGCUGCAUGA |  |  | 15.2 | 12.4
26 | CCUUCAGCGAACGAUACGAAUGGACAUGAGGAUCACCCAUGUAGAAGGACAGGAGAAUAACGGCUGUAGGAUAUACAUUUAGUG |  |  | 39.9 | 30
27 | AGGAGGUCAGGAUAUGCUGCUCGUCACUUGCGUGAUGAGUAGCAGAAGGGACAUGAGGAUCACCCAUGUAAAGA |  |  | 55.7 | 95.7
28 | AAUAACAGAGGAUAUACUAUUUUAUGUGUUUGUUGUUUUAAACAUGAGGAUCACCCAUGUAGAAGGCUGAAUAA |  |  | 21 | 26
29 | CGCGAACAUGAGGAUCACCCAUGUGGGUGGAACGUAGGAUAUACGCAGGUCUUUAAAACGGUAGAAGGACGUUCGC | 452 | 159 |  | 
30 | UCGCUGCGAGGAUAUACGUUUGCGCGCUUUCGUUUGCGCGUACAUGAGGAUCACCCAUGUAGAAGGCGCGCUGC |  |  | 15.5 | 15.5
31 | CACGGAAACGUGAAACGUAGCAUACGAGAAGGCUGAUCCACGACAUGAGGAUCACCCAUGUAGUUAGAGGAUAUUGGAUGCUAC | 57.7 | 12.2 |  | 
32 | AGUGUGUGGCAGGAUAUUCCGGUCGUGAGUCGGGAAGAAGGGUCUACAUGAGGAUCACCCAUGUGAGCGGUUGA |  |  | 317 | 360
33 | CAGACACAUCUAGGAUAUGGUGAUGCUCAAAACACAUGAGGAUCACCCAUGUAGCCUGUGUAUAAUCAGAAGGAGAACCGUGUA | 84.6 | 500 |  | 
34 | GGCCUGCAGCUAGGAUAUGGGCGAUCACAUGAGGAUCACCCAUGUCAACAUCAAAACAAGAUUAACCAGAAGGAGCCGCGAGUU | 26.5 | 211 |  | 
35 | UGAUCUUGUGUCAGGAUAUGCUGGUCUCCUCUCCAGCAGAAGGGACAUGAGGAUCACCCAUGUUCUCUCUUUUU |  |  | 11 | 28.6
36 | GUUUUUCCUCAUGUACAUGAGGAACAUGAGGAUCACCCAUGUAGAAGGAAUUCCCUUAAAUUAAGUUAGGAUAUACAUAUAUUU |  |  | 107 | 77.4
37 | UUAUUUUGUCAAGGAUAUGUAUUAUUGAUUUGAAAACAUGAGGAUCACCCAUGUAUAUGGUGGGAACAGAAGGUGAAUGGUGAA |  |  | 194 | 215
38 | AAAAAACAUGAGGAUCACCCAUGUAAGGAUAUGCGAAAAAAAAAAAAAAAAAAAAAAAGCAGAAGGUACAAAAA |  |  | 99.1 | 94.9

Row | Sequence | apparent Kd [1] [nM] | apparent Kd [2] [nM] | apparent Kd [3] [nM] | apparent Kd [4] [nM]
39 | UUAAACGCAGGAUAUACAUUUUUUUUAUUAUCCUCAUAAAUACAUGAGGAUCACCCAUGUAGAAGGGCGAAAUU |  |  | 239 | 210
40 | AAAAAGUCAGGAUAUCGAAAAAAAAAAAAAAAAAAAAAAAACGAGAAGGGACAUGAGGAUCACCCAUGUAAAAA |  |  | 63.7 | 69.6
41 | AUUUAAAUGUCAGGAUAUGGUAGUUUAUACUUAUUAGAAGGGAUAAUUAUACUCAAGUACAUGAGGAUCACCCAUGUUAAAUCA | 21.9 | 21.5 |  | 
42 | AGAUGCAUGUAGAAGGGAGGAUCACCAGUGUACUCAGGAUAUACAUGUGGUGACAUGAGGAUCACCCAUGUAUGCCAGAAGUUC | 172 | 116 |  | 
43 | AAGGAUAGAGGAUAUACAUAGAUACAGAUUCGUGUAGUCCUACAUGAGGAUCACCCAUGUAGAAGGCUAUCCUA |  |  | 11.8 | 22.9
44 | GUCACCCGAUGAGGAUAUGCACAUGAGGAUCACCCAUGUGACCUCAUCGUGCCGGGAAGCCGGCUGCAGAAGGCAUUGAGGGAU |  |  | 7.76 | 7.25
45 | AGAUAUGAUGCAGGAUAUCUAUCUUGAAUGAGGAGAGAAGGGCAAGCAGAGAGAUAAGCCUUAUUACAUGAGGAUCACCCAUGU |  |  | 10.3 | 8.56
46 | GCAAAGCCUGACAUGAGGAUCACCCAUGUUAGAUUGUUAUGUCAGGAUAUUGUCUAGACACUAGACAAGAAGGGAUGCUUUGCA | 386 | 38.4 |  | 
47 | ACAUGAGGAUCACCCAUGUAGAGUGGAGAAGGUAGAUACUUGUGACUCUCCCAUGUACAUAGGACUGAGGAUAUUCUAAUAAUU | 65.7 | 47.5 |  | 
48 | AUAAUUUUAUAUAUCAUUUUAAUCAGAAGGCAUAACAUGAGGAUCACCCAUGUAUAUUAUAGUUAUGAGGAUAUGAUUUGGUUA |  |  | 11.6 | 10.9
49 | CAUAUAGUAGUGAGGAUAUGCGAAUAUAUAAUUAAGUAGAAGGCACAUGAGGAUCACCCAUGUAUAUUGUAAAG |  |  | 20.6 | 20.6
50 | CUGACGUCAGGAUAUCUGAUGUCUAACUUCGGUUAGACAUCAGAGAAGGGACAUGAGGAUCACCCAUGUCAGAA |  |  | 25.5 | 20.8
51 | AGCAUGCUAGGAUAUACGAAACAUUAGGGUUCUUUGUAUGAACAUGAGGAUCACCCAUGUAGAAGGAGCGUGCA |  |  | 109 | 170
52 | UUAAAUCAUGUAGGAUAUGCAUGGCGAAGCUACGCAGAAGGACAUGAGGAUCACCCAUGUUCUGGCUACCGGAUACGGUGGCAA |  |  | 20.6 | 83.6
53 | GUUUUCACAUGAGGAUAUGCUCGCAUUUCAAGAGCAGAAGGUAUGUCUUUAGACAUGAGGAUCACCCAUGUAUUUAUCAUUGAA | 91.1 | 28.4 |  | 
54 | UCCUUGUCCUGAGGAUAUCCGCGGUUCCCAAAAGGAGAAGGCAGGACAUGAGGAUCACCCAUGUACCCAGAAAACGUACAGAGU |  |  | 44.7 | 162
55 | UUAAAUCAUGUAGGAUAUGCAUGGCGAAGCUACGCAGAAGGACAUGAGGAUCACCCAUGUUAUAGCGUCUGAGUACAGAUGCAA |  |  | 79.6 | 268
56 | GGUUAUUGCAAGGAUAUGCUUUUUUUUGAUAUUGCAGAAGGUGCAACAUGAGGAUCACCCAUGUUGGAGGGAUU |  |  | 30.8 | 91.8
